Experimental data: ChEMBL document CHEMBL2407084, “Novel imino sugar α-glucosidase inhibitors as antiviral compounds” (Bioorg Med Chem, 2013)
Activity calls are given as the source filed them. The calls are words filed in the database; no cut-off is given here.

How the values were obtained:
[1] = tested on: Bovine viral diarrhea virus 1; assay: Antiviral activity against Bovine viral diarrhea virus infected in MDBK cells assessed as reduction in viral infectivity at 50 uM treated for 24 hrs followed by compound washout followed by serially diluted compound treatment measured after 24 hrs by fluorescence microscopic analysis; format: functional, organism-based
Summary of the method: (§1)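 Supernatant from BVDV-infected MDBK cells (MOI 1, 24 h with compound) was clarified, and fivefold serial dilutions infected naive MDBK cells for 24 h. Cells were fixed in 4% paraformaldehyde, blocked in milk, permeabilised with Triton X-100, and probed with MAb103/105 against NS2/3 then FITC anti-mouse. DAPI counterstain. Foci counted by fluorescence microscopy to give FFU/ml relative to untreated control; three experiments, mean and SD.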

[2] = tested on: Bovine viral diarrhea virus 1; assay: Antiviral activity against Bovine viral diarrhea virus infected in MDBK cells assessed as reduction in viral RNA level at 50 uM after 24 hrs by RT-PCR analysis; format: functional, organism-based
Summary of the method: (§2)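 MDBK cells (1.75 10^6/well) infected with BVDV at MOI 1, then incubated with imino sugar for 24 h. Medium was clarified by centrifugation and viral RNA purified, then DNase-treated. SYBR green real-time RT-PCR used primers amplifying a 334-bp NS2 segment, 35 cycles. Copies were calibrated against a standard curve of serially diluted BVDV stock.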

[3] = tested on: Bovine viral diarrhea virus 1; assay: Antiviral activity against Bovine viral diarrhea virus infected in MDBK cells assessed as reduction in viral RNA level at 10 uM after 24 hrs by RT-PCR analysis; format: functional, organism-based; summary of the method: as §2
[4] = tested on: MDBK; assay: Inhibition of endoplasmic reticulum alpha-glucosidase 1 in MDBK cells assessed as accumulation of triglucosylated Man5GlcNAc1 after 24 hrs by NP-HPLC analysis relative to Man4GlcNAc1 level; format: cell-based; details: Bos taurus
Summary of the method: (§3)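 Uninfected MDBK cells (1 10^6/well) were grown with a range of imino sugar concentrations for 24 h at 37 °C. Free oligosaccharides were extracted, labelled with 2-anthranilic acid, and purified on amide and ConA-Sepharose columns. They were separated by NP-HPLC. Peak areas of tri-glucosylated (glucosidase I) or mono-glucosylated (glucosidase II) Man5GlcNAc1 were expressed relative to Man4GlcNAc1. Mean and SD.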

[5] = tested on: MDBK; assay: Inhibition of endoplasmic reticulum alpha-glucosidase 1 in MDBK cells assessed as accumulation of triglucosylated Man5GlcNAc1 after 24 hrs by NP-HPLC analysis; format: cell-based; details: Bos taurus; summary of the method: as §3
[6] = tested on: MDBK; assay: Inhibition of endoplasmic reticulum alpha-glucosidase 2 in MDBK cells assessed as accumulation of monoglucosylated Man5GlcNAc1 after 24 hrs by NP-HPLC analysis relative to Man4GlcNAc1 level; format: cell-based; details: Bos taurus; summary of the method: as §3
[7] = tested on: MDBK; assay: Inhibition of endoplasmic reticulum alpha-glucosidase 2 in MDBK cells assessed as accumulation of monoglucosylated Man5GlcNAc1 after 24 hrs by NP-HPLC analysis; format: cell-based; details: Bos taurus; summary of the method: as §3
[8] = Cytotoxicity against MDBK cells after 72 hrs by MTS assay; format: cell-based, Bos taurus; details: cattle
Summary of the method: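 MDBK cells (5 10^3/well) were plated for 24 h, then given fresh medium with a range of imino sugar concentrations for 72 h. MTS–phenazine methosulfate (20:1) was added for 1 h and absorbance read at 490 nm. Triplicates. CC50 is the concentration giving A490 at 50% of untreated controls.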

[9] = tested on: MDBK; assay: Inhibition of BVDV endoplasmic reticulum alpha-glucosidase 2 infected in MDBK cells assessed as increase in E2 protein glucosylation at 100 uM after 24 hrs by Western blotting analysis; format: cell-based; details: Bovine viral diarrhea virus 1
[10] = tested on: MDBK; assay: Inhibition of BVDV endoplasmic reticulum alpha-glucosidase 1 infected in MDBK cells assessed as increase in E2 protein glucosylation at 100 uM after 24 hrs by Western blotting analysis; format: cell-based; details: Bovine viral diarrhea virus 1
[11] = tested on: Bovine viral diarrhea virus 1; assay: Antiviral activity against Bovine viral diarrhea virus infected in MDBK cells assessed as reduction in viral infectivity at 10 uM treated for 24 hrs followed by compound washout followed by serially diluted compound treatment measured after 24 hrs by fluorescence microscopic analysis; format: functional, organism-based; summary of the method: as §1

SMILES | Activity [1] | Activity [2] | Activity [3] | fold change (FC) [4] | INH [5] [µM] | fold change (FC) [6] | Concentration giving inhibition [7] [µM] | CC50 at 72 h [8] [µM] | activity call (active / not active) [9] | glucosidase I inhibition (active/not active) [10] | Activity [11] | inhibition [5] | inhibition [7]
OC[C@@H]1[C@@H](O)[C@H](O)[C@@H](O)CN1CCc1cn(CC23CC4CC(CC(C4)C2)C3)nn1 | Active | Active | inactive | 0.82 | 100 | 5.1 | 100 | > 250 |  |  |  |  | 
OC[C@@H]1[C@@H](O)[C@H](O)[C@@H](O)CN1Cc1cn(CC23CC4CC(CC(C4)C2)C3)nn1 | Active |  | inactive | 0.54 | 100 | 3 | 100 | > 250 |  |  |  |  | 
OC[C@@H]1[C@@H](O)[C@H](O)[C@@H](O)CN1CCCCc1cn(CC23CC4CC(CC(C4)C2)C3)nn1 | Active | Active | inactive | 1.44 | 100 | 5.2 | 50 | > 250 |  |  |  |  | 
OC[C@@H]1[C@@H](O)[C@H](O)[C@@H](O)CN1CCCCCCn1cc(COCC23CC4CC(CC(C4)C2)C3)nn1 |  |  |  | 11.4 | 100 | 8.3 | 10 | 205 | Active | Active | Active |  | 
OC[C@@H]1[C@@H](O)[C@H](O)[C@@H](O)CN1CCCCCCCCCCn1cc(COCC23CC4CC(CC(C4)C2)C3)nn1 |  |  | Active | 0.26 | 10 | 5.8 | 5 | 29.2 | inactive | inactive | Active |  | 
OC[C@@H]1[C@@H](O)[C@H](O)[C@@H](O)CN1CCCCn1cc(COCC23CC4CC(CC(C4)C2)C3)nn1 |  |  | Active | 1.52 | 100 | 6 | 100 | > 250 | inactive | inactive | Active |  | 
OC[C@@H]1[C@H](O)[C@H](O)[C@@H](O)CN1CCCCn1cc(COCC23CC4CC(CC(C4)C2)C3)nn1 | Active |  |  |  |  |  |  | > 250 | inactive | inactive | Active | inactive | inactive
OC[C@@H]1[C@@H](O)[C@H](O)[C@@H](O)CN1CCCCCCCCn1cc(COCC23CC4CC(CC(C4)C2)C3)nn1 |  |  | Active | 2 | 25 | 5.4 | 10 | 51.7 |  |  | Active |  | 
